PubChem BioAssay AID588423 (The Scripps Research Institute Molecular Screening Center, 2011)
Activity calls are given as the source filed them.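 How the source made its calls: active means IC50 at or below 1 µM; inactive means the rest.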

Biological target: Protein-arginine deiminase type-4 (Homo sapiens) (UniProt Q9UM07)
Assay: recombinant human PAD4 inhibitors – biochemical, BAEE substrate, citrulline absorbance, 0-15 µM range, late-stage follow-up (AID 588423)
Details: recombinant PAD4, BAEE citrulline colorimetric absorbance
Procedure, shortened: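 Schedule: 15 min compound preincubation, 15 min BAEE reaction, 37 °C | Material: Recombinant human PAD4 enzyme | Quantity: 0.2 µM PAD4 enzyme | Technique: Colorimetric absorbance of citrulline at 540 nm | Buffer or medium: Tris-HCl pH 7.6 with 2 mM DTT, 10 mM CaCl2 | Also added: BAEE substrate at 10 mM | Repeats: Two trials per dose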

Sequence of Protein-arginine deiminase type-4 (Homo sapiens) (Q9UM07 whole entry, looked up): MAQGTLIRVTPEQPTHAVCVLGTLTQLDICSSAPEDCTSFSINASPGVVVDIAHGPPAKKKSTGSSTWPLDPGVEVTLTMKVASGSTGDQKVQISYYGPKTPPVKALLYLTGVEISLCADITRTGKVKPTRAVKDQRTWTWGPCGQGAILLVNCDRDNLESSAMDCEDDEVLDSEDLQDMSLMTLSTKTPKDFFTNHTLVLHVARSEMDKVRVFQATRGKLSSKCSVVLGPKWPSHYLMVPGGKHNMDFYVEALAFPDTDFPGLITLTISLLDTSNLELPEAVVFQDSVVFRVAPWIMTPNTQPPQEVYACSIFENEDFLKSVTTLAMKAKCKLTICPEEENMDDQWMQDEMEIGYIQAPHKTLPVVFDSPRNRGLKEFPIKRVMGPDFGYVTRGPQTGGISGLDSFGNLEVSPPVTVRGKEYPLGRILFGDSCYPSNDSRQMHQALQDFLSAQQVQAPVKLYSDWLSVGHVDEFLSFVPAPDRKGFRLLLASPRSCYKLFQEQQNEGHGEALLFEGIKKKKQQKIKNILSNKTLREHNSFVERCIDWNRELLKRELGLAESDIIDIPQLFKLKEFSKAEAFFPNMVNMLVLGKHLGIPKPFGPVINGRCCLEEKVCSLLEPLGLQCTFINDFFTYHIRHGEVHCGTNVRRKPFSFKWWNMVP

Compound: O=C1C(O)=C(O)C(=O)c2ncccc21
- IC50: inactive
